The text below walks through data of paper PMC12642897 (Journal of Enzyme Inhibition and Medicinal Chemistry, 2025).

One assay deals with α-glucosidase (Saccharomyces cerevisiae, UniProt P53341). In words: α-Glucosidase enzyme kinetic analysis. The format is biochemical. The note with it: Lineweaver–Burk plot. The procedure, abridged: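 Yeast (S. cerevisiae) α-glucosidase in phosphate buffer, pH 6.8. p-NPG at 0.625, 1.25 and 2.5 mM was crossed with four concentrations of each test compound (sets of 7–40, 20–80 or 2–12 µM). Incubated 10 min at 37 °C, stopped with 0.2 M Na₂CO₃, read at 405 nm. Lineweaver–Burk plots assign inhibition mode.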
Chain of α-glucosidase (P53341 whole entry): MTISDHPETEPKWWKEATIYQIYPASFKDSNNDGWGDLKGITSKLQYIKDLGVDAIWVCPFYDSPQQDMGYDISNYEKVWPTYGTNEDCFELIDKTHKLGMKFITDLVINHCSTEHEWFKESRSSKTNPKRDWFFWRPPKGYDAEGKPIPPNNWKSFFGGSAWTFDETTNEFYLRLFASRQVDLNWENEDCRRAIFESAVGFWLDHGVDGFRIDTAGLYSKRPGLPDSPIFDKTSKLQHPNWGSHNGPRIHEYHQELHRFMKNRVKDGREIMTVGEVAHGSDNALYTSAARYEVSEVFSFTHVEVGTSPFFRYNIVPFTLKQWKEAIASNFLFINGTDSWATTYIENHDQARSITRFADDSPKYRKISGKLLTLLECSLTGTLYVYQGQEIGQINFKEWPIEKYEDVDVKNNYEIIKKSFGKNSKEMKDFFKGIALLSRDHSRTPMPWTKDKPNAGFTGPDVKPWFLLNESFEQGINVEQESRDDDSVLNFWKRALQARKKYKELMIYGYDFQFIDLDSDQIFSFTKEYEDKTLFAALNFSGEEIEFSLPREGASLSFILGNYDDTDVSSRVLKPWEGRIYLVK

For assay [1], the target named is α-glucosidase enzyme from Saccharomyces cerevisiae (Saccharomyces cerevisiae, UniProt P53341). The assay is described as follows: α-Glucosidase inhibition assay. The format is biochemical.
Chain of α-glucosidase enzyme from Saccharomyces cerevisiae (P53341 whole entry): as above
For assay [2], the target named is T1, PTP1B (Homo sapiens, UniProt P18031).
T1 sequence (P18031 1-435): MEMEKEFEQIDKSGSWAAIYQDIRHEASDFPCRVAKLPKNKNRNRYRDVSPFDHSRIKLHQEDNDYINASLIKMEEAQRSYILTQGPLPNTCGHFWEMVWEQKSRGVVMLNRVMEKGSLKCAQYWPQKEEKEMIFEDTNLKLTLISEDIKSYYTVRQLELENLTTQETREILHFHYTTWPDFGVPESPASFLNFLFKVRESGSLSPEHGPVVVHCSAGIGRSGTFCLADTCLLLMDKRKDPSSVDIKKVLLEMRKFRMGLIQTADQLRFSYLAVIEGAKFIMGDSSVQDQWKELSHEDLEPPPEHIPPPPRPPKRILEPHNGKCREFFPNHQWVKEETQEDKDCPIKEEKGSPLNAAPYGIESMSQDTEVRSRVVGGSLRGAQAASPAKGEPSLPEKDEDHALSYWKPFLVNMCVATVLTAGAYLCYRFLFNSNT
The assay is described as follows: PTP1B enzyme kinetic analysis. The format is biochemical. The note with it: for Ki: PTP1B Ki value, secondary plot. The procedure, abridged:
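Human recombinant PTP1B in 50 mM citrate buffer (pH 6.0) with 0.1 M NaCl, 1 mM EDTA and 1 mM DTT. Test compound at 2, 4, 10 and 12 µM was crossed with p-NPP at 0.5, 1 and 2 mM. Enzyme plus inhibitor preincubated 10 min at 37 °C, then substrate added for 20 min at 37 °C. NaOH stop, A405. Lineweaver–Burk for mode; secondary plots for Kic/Kiu.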

Assay [3] concerns the target T1, PTP1B. The assay is described as follows: PTP1B inhibition assay. The format is biochemical. The note with it: PTP1B IC50, isolated compounds and positive control; tested 1 to 100 µM.
Another assay concerns the target rat sucrase. The note with it: read-out: IC50 against rat sucrase; ref 44 (Barber's review); cited from earlier work.
The next assay deals with rat maltase. The note with it: read-out: IC50 against rat maltase; ref 44 (Barber's review); cited from earlier work.

Each structure is given as a SMILES string.

On to `O=c1oc(-c2ccc(O)c(O)c2)cc2cccc(O)c12` [Compound 12, Thunberginol A], for which the “α-glucosidase Inhibition type” value at α-glucosidase is “Uncompetitive”. For the same compound, the results for the IC50 (in assay [1]; on PTP1B [3]) were 3.4 ± 0.2 µM and 8 ± 1.1 µM, respectively. In addition, the “α-glucosidase potency relative to acarbose” value in assay [1] (ratio of IC50 values) is recorded as “over 70 times”. In addition, the “PTP1B Inhibition type” value at PTP1B [2] (Lineweaver–Burk plot) was “mixed-type”. Further, the Ki came to 12.2 µM at PTP1B [2] (Kic) and 5.5 µM on PTP1B [2] (Kiu).

On to `O=c1c(O)c(-c2ccc(O)c(O)c2)oc2cc(O)cc(O)c12` [quercetin], for which the IC50 on rat sucrase was above 400 µM; on rat maltase it was 281 µM.
